# An excerpt weighted towards active compounds, which were near 3.1% of everything screened.
# rCAG RNA binder – molecules binding r(CAG) RNA repeats; r(CAG) RNA repeat, TO-PRO-1 dye displacement fluorescence; inhibition, % at 3 µM; actives 1.3% (n = 370,000);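 active = inhibition above the plate cutoff, the mean of all test compounds on that plate plus 3 SD, cut at about 35% in these data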;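 note: 0% = DMSO alone and 100% = 100 µM mitoxantrone as full dye displacement; higher means more dye released from RNA so lower well fluorescence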
# CSN inh – CSN deneddylation inhibition. actives 0.38% (n = 360,000). inhibition, % at 12.5 µM. Purified CSN, SCF-Nedd8-OG deneddylation, fluorescence polarization. Q92905;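 active = pattern-corrected inhibition above about 35%, with an unprinted fluorescence ratio check between 0.5 and 1.5, limit read from the data, passing the limit was not always enough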;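 note: 0% = enzyme with substrate and 100% = substrate without enzyme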
#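 Material: purified human Csn5 enzyme expressed in HEK293T cells / Medium: Tris buffer pH 7.5, NaCl, DTT, Tween-20, trehalose, ovalbumin / Compound dosing: 12.5 µM single point / Schedule: 90 min incubation of compound, enzyme and substrate at room temperature / Signal: fluorescence polarization of the substrate / Control set: no-enzyme wells high, enzyme-with-substrate wells low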
# MBD2 DNA inh – MBD2-methylated oligo binding inhibition; TR-FRET, MBD2 binding to methylated oligonucleotide; AID 686964; Q9UBB5; actives 0.31% (n = 370,000); inhibition, % at 4.4 µM; in the data active = inhibition above about 13%
# LEDGF integ inh – blocks HIV-1 LEDGF/p75-dependent DNA integration; TR-FRET IN-LEDGF/p75 DNA integration, Eu/Cy5; inhibition, % at 3.7 µM; actives 0.64% (n = 370,000);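 active = inhibition above the screen-wide mean plus 3 SD, cut at about 13% in these data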;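 note: signal is the Cy5 over europium emission ratio at 671 and 618 nm; 0% = plate median of compound wells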
# UHRF1 binding – UHRF1 methyl-DNA binding inhibition; Q96T88; UHRF1 binding to methylated oligo, TR-FRET; inhibition, % at 4.4 µM; actives 0.75% (n = 370,000); in the data active = inhibition above about 21%;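 note: UHRF1 SRA domain binding a hemimethylated CpG hairpin DNA probe; 0% = median of test compound wells and 100% = reference inhibitor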
# ATG4B inhibitor – inhibitors of human ATG4B cysteine protease; ATG4B cleavage of LC3-PLA2, NBD-HPC fluorescence, 1 h; inhibition, % at 8.33 µM; actives 0.51% (n = 340,000); Q9Y4P1; in the data active = inhibition above about 40%
# ATG4B conf – ATG4B (human) inhibition, single-dose confirmed | actives 92% (n = 320) | inhibition, % at 8.33 µM | ATG4B protease fluorescent substrate cleavage assay | shares compounds with ATG4B inhibitor | AID 504757; in the data active = inhibition above about 39%
# PLA2 counter – counter-screen for ATG4B inhibitors: human phospholipase A2 | purified PLA2, NBD-C6-HPC fluorescence, 45 min | inhibition, % at 8.33 µM | shares compounds with ATG4B inhibitor | actives 66% (n = 1,600); in the data active = inhibition above about 50%
# The depositor's hits bear a star; . = not tested or not shown.
SMILES,rCAG RNA binder,CSN inh,MBD2 DNA inh,LEDGF integ inh,UHRF1 binding,ATG4B inhibitor,PLA2 counter,others
COc1ccc(Cl)cc1NC(=O)NC1CCCCC1,-0.1,3.6,-1.2,-2.7,-2.5,8.2,.,
CC1CCCN(C(=O)COC(=O)Cc2ccc(Cl)cc2)C1 (stereo unspecified),-5.0,2.3,-2.7,4.3,-0.2,-4.8,.,
COc1ccc(/C=C2\CCC(C3CCCC3)C2=O)cc1Cn1cccn1 (stereo unspecified),-2.5,3.7,1.2,-2.7,0.1,67.6*,65.3*,
CCN(C[C@H]1N[C@@](CC)(C(=O)OC)[C@H]2C(=O)N(Cc3ccccc3)C(=O)[C@@H]12)C(=O)Nc1ccc(OC)cc1,0.9,-2.0,6.8,-1.2,3.2,0.4,.,
COc1ccc(-c2cc(=Nc3ccc(C(=O)O)cc3)c3cc(C)ccc3o2)cc1,2.4,-5.6,-4.8,2.4,-1.6,41.2*,54.2*,
COc1cc2c(cc1NC(=O)COC(=O)[C@@H](NS(=O)(=O)c1ccccc1)C(C)C)oc1ccccc12,16.1,1.2,-3.5,-0.7,-5.2,75.8*,82.5*,
Cc1ccc(N2C(=O)CN(Cc3cccs3)C2=S)cc1C,0.2,-1.3,-0.2,0.9,-1.6,58.1*,78.4*,
O=C1C(=C(c2ccccc2)c2ccccc2)Nc2ccccc21,3.6,0.6,-5.7,-1.7,-5.6,42.7*,50.0*,
O=C1CSC(=S)N1N=Cc1c(F)cccc1Cl,10.2,5.1,-4.5,-1.9,-5.0,.,.,
O=[N+]([O-])c1ccc(Nc2c3ccccc3nc3ccccc23)cc1,8.0,9.0,-1.2,-1.5,-10.6,58.3*,59.7*,
O=C(O)Cc1ccc(C(=O)c2ccc(Cl)cc2Cl)s1,1.8,4.7,4.2,-2.1,-2.9,-3.2,.,
Cc1ccc(S(=O)(=O)N2CCN(C(=O)N(c3ccccc3)c3ccccc3)CC2)cc1,3.2,1.4,-0.2,2.0,-0.2,0.1,.,
CS(=O)(=O)N(Cc1ccc(Cl)cc1)c1ccc(C(=O)N2CCN(c3ccccc3)CC2)cc1,0.0,-5.2,0.1,-2.6,2.5,8.6,.,
CCc1ccc2oc(-c3ccc(OC)cc3)cc(=Nc3cccc(C(=O)O)c3)c2c1,18.5,5.8,2.6,-6.6,0.5,81.1*,79.6*,
O=C(C1CCN(c2ncnc3c2sc2cccc(F)c23)CC1)N1CCN(Cc2ccc(F)cc2)CC1,5.8,.,2.1,0.5,-0.6,.,.,
CC12CCC(=O)N1C(C(=O)Nc1ccc(Br)cc1Cl)CS2 (stereo unspecified),-1.4,2.9,-4.7,-1.2,-3.5,6.5,.,
CCOC(=O)[C@]12CCCC=C1N(Cc1ccc(OC)cc1)C(=O)[C@@H]2CC(=O)N1CCCC1,1.2,.,4.0,1.0,5.8,.,.,
O=C(c1ccccc1NS(=O)(=O)c1ccccc1[N+](=O)[O-])N1CCOCC1,2.3,2.3,0.7,1.3,-2.7,-0.2,.,
COc1cccc(C(=O)N(CCN2CCOCC2)Cc2ccc(OC)c(OC)c2)c1,1.0,.,2.8,4.9,0.9,.,.,
CSCCCNC(=O)CN1C(=O)C2CCCCN2C(=O)c2ccccc21 (stereo unspecified),4.0,.,-3.2,0.7,-1.7,.,.,
O=c1c2cc3c(cc2[nH]c(=S)n1C1CCN(Cc2ccccc2)CC1)OCO3,-2.2,-4.8,1.9,2.5,-0.1,58.9*,62.1*,
Cc1ccc(NC(=O)N2CCC(c3nc4ccc(Cl)cc4[nH]3)CC2)cc1F,3.1,.,-6.2,-0.5,1.8,.,.,
Cc1ccc(S(=O)(=O)N2[C@@H](c3ccccc3F)C(C(=O)O)=CC[C@H]2c2cccc(Cl)c2)cc1,13.4,0.9,0.9,-0.6,-1.6,-15.2,.,
COc1ccc(Cl)cc1NC(=O)Nc1cccc([N+](=O)[O-])c1C,4.2,-0.2,-4.6,2.2,-2.0,78.3*,85.8*,
COC1=CC(=O)C(O)=C(CCCCCCC/C=C/CCCCCCCC2=C(O)C(=O)C=C(OC)C2=O)C1=O,.,6.7,.,.,.,51.7*,78.4*,
S=C(NCC1COc2ccccc2O1)Nc1ccccc1 (stereo unspecified),-3.3,3.4,1.0,-4.4,0.9,5.7,.,

# High-throughput results deposited in PubChem by several laboratories.
